Consider six compounds from ChEMBL document CHEMBL4052786, “The hydrolytic susceptibility of prochelator BSIH in aqueous solutions” (Bioorg Med Chem Lett, 2017).

SMILES strings stand for the structures. The source made the active and inactive calls. The rule behind the calls is not given here.

Data set [1] relates to ARPE-19. Kind of data set: Cytoprotective activity against H2O2-induced toxicity in human ARPE19 cells pretreated for 5 hrs followed by H2O2 addition after 19 hrs by CellTiter-blue assay. Format: functional, cell-based. The gist of the method: (§1)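 ARPE-19 human retinal pigment epithelial cells pre-incubated 5 h with a range of compound concentrations, then given H2O2 at 200 μM. Viability read 19 h after peroxide addition by CellTiter Blue. Expressed as percent of untreated control (100%).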

The test system of data set [2] is ARPE-19. Kind of data set: Cytotoxicity against human ARPE19 cells assessed as reduction in cell viability up to 100 uM after 72 hrs by CellTiter-blue assay. Format: cell-based. The note with it: arpe-19, 72 h. The gist of the method:
(§2)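 Inherent toxicity tested on ARPE-19 cells. Compounds at concentrations up to 100 μM for 72 h. Viability read by CellTiter Blue assay.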

The nature of data set [3]: Stability of the compound in phosphate buffered saline assessed as parent compound remaining at 500 uM at pH 7.4 after 20 mins by UV-vis spectrophotometric analysis. Format: physicochemical. The note with it: read-out: Stability.
Data set [4] is described as follows: Stability of the compound in phosphate buffered saline at pH 7.4 assessed as compound hydrolysis at 100 uM up to 24 hrs by UV-Vis spectrophotometric analysis. The format is physicochemical. The note with it: buffer, pH 7.4, 24 h. The essentials:
(§3)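 Compound at 100 μM dissolved in PBS pH 7.4 or in minimal essential medium. UV-Vis spectra of freshly prepared and 24-h aged solutions kept at ambient temperature were compared.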

Data set [5] is described as follows: Stability of the compound in phosphate buffered saline assessed as parent compound remaining at 100 uM at pH 7.4 after 20 mins by UV-vis spectrophotometric analysis. Format: physicochemical. Conditions: read-out: Stability.
Data set [6] in a line: Stability of the compound in phosphate buffered saline at pH 7.4 assessed as compound hydrolysis at 100 uM within 20 mins by UV-Vis spectrophotometric analysis. Format: physicochemical. Conditions: buffer, pH 7.4, 20 min.
Data set [7] is described as follows: Drug level treated with BSIH assessed as metabolite formation at 500 uM after 24 hrs in presence of H2O2 by 1H-NMR spectroscopic analysis.
The subject of data set [8] is ARPE-19. Kind of data set: Cytoprotective activity against H2O2-induced toxicity in human ARPE19 cells up to 100 uM pretreated for 5 hrs followed by H2O2 addition after 19 hrs by CellTiter-blue assay. Format: functional, cell-based. The gist of the method:
as §1

Data set [9] is described as follows: Stability of the compound in aqueous solvent at 500 uM after 24 hrs in presence of H2O2 by 1H-NMR spectroscopic analysis. The format is physicochemical. Conditions: buffer.
Data set [10] is described as follows: Drug level treated with BSIH in DMSO assessed as metabolite formation at 100 uM at pH 7.4 after overnight incubation in presence of H2O2 by UV-vis spectrometric analysis.
Data set [11] in a line: Stability of the compound in phosphate buffered saline at pH 7.4 assessed as compound hydrolysis at 100 uM after 24 hrs by UV-Vis spectrophotometric analysis. Format: physicochemical. The note with it: buffer, pH 7.4, 24 h. The essentials:
as §3

The nature of data set [12]: Half-life in RPMI media at 100 uM. The format is physicochemical.
A short description of data set [13]: Stability of the compound in minimal essential medium assessed as compound hydrolysis at 100 uM within 24 hrs by UV-Vis spectrophotometric analysis.
Data set [14] in a line: Drug metabolism in RPMI media assessed as equilibrium hydrolysis constant at 100 uM. Format: physicochemical.
Data set [15] in a line: Stability of the compound in minimal essential medium assessed as compound hydrolysis at 100 uM at pH 7.4 after 24 hrs by UV-Vis spectrophotometric analysis. The essentials:
as §3

The subject of data set [16] is ARPE-19. The data set is described as follows: Cytotoxicity against human ARPE19 cells assessed as reduction in cell viability at 100 uM after 72 hrs by CellTiter-blue assay relative to control. Format: cell-based. Conditions: arpe-19, 72 h. The gist of the method:
as §2

Data set [17] can be described thus: Stability of the compound in Britton-Robinson buffer at pH 8 assessed as parent compound remaining at 100 uM by UV-vis spectrometric analysis. Conditions: read-out: Stability. Format: physicochemical.
Data set [18] is described as follows: Drug metabolism in phosphate buffered saline at pH 7.4 assessed as formation of isoniazid by measuring elution time at 100 uM after 24 hrs in presence of H2O2 by LC-MS analysis. Format: physicochemical. The note with it: buffer, pH 7.4, 24 h.
Data set [19] can be described thus: Stability of the compound in Britton-Robinson buffer at pH 4 assessed as parent compound remaining at 100 uM by UV-vis spectrometric analysis. Format: physicochemical. Conditions: read-out: Stability.
Data set [20] is described as follows: Stability of the compound in Britton-Robinson buffer at pH 6 assessed as parent compound remaining at 100 uM by UV-vis spectrometric analysis. The format is physicochemical. Conditions: read-out: Stability.
A short description of data set [21]: Stability of the compound in Britton-Robinson buffer at pH 10 assessed as parent compound remaining at 100 uM by UV-vis spectrometric analysis. The note with it: read-out: Stability. The format is physicochemical.
The nature of data set [22]: Drug metabolism in D2O/5% DMSO-d6 assessed as formation of aldehyde proton of salicylaldehyde at 500 uM after 1 hr by 1H-NMR spectroscopic analysis. The format is physicochemical.
Data set [23] in a line: Drug metabolism in D2O/5% DMSO-d6 assessed as pinacol dissociation by measuring formation of boronic acid form of BASIH at 500 uM after 1 hr by 1H-NMR spectroscopic analysis. Format: physicochemical.
Data set [24] is described as follows: Stability of the compound in minimal essential medium assessed as compound hydrolysis at 100 uM at pH 7.4 within 20 mins by UV-Vis spectrophotometric analysis.
A short description of data set [25]: Stability of the compound in minimal essential medium assessed as compound hydrolysis at 100 uM at pH 7.4 up to 24 hrs by UV-Vis spectrophotometric analysis. The gist of the method:
as §3

Data set [26] can be described thus: Stability of the compound in Britton-Robinson buffer at pH 12 assessed as parent compound remaining at 100 uM by UV-vis spectrometric analysis. Format: physicochemical. The note with it: read-out: Stability.
Data set [27] can be described thus: Drug metabolism in DMSO-d6 assessed as formation of pinacol boronic ester form of BSIH at 10 mM by 1H-NMR spectroscopic analysis. The format is physicochemical. Conditions: 10000 µM.
The nature of data set [28]: Stability of the compound in aqueous solvent assessed as parent compound remaining at 100 uM after 24 hrs in presence of H2O2 by 1H-NMR spectrometric method. The format is physicochemical. The note with it: aqueous solvent with H2O2; read-out: Stability.
The nature of data set [29]: Drug metabolism in phosphate buffered saline at pH 7.4 assessed as equilibrium hydrolysis constant measured at 1 min interval for 20 mins by UV-vis spectrophotometric method. The format is physicochemical. Conditions: buffer, pH 7.4, 20 min.
The nature of data set [30]: Stability of the compound in D2O/5% DMSO-d6 assessed as parent compound remaining at 500 uM after 1 hr by 1H-NMR spectroscopic analysis. The format is physicochemical. Conditions: read-out: Stability.
A short description of data set [31]: Drug metabolism in phosphate buffered saline at pH 7.4 assessed as formation of salicylaldehyde by measuring retention time at 100 uM after 24 hrs in presence of H2O2 by LC-MS analysis. Format: physicochemical. Conditions: buffer, pH 7.4, 24 h.
Data set [32] can be described thus: Stability of the compound in Britton-Robinson buffer at pH 2 assessed as parent compound remaining at 100 uM by UV-vis spectrometric analysis. The note with it: read-out: Stability. Format: physicochemical.
A short description of data set [33]: Drug metabolism in phosphate buffered saline at pH 7.4 assessed as formation of SIH by measuring elution time at 100 uM after 24 hrs in presence of H2O2 by LC-MS analysis. Format: physicochemical. The note with it: buffer, pH 7.4, 24 h.
Data set [34] can be described thus: Drug metabolism in DMSO-d6 assessed as formation of hydrazone proton at 10 mM by 1H-NMR spectroscopic analysis. The note with it: 10000 µM. The format is physicochemical.
Data set [35] is described as follows: Drug metabolism in D2O/5% DMSO-d6 assessed as formation of hydrazone proton at 500 uM after 1 hr by 1H-NMR spectroscopic analysis. The format is physicochemical.

Regarding `O=Cc1ccccc1B(O)O`, the Activity result is “Dose-dependent effect” with ARPE-19 [1] and “Non-Toxic” with ARPE-19 [2].
Turning to `O=C(N/N=C/c1ccccc1B(O)O)c1ccncc1`, the remaining at 20 min, 500 µM in [3] worked out at 84%. Besides, the Stability entry is listed as “Stable” in data set [4] and “Unstable” in data set [6]. Besides, in data set [5], the remaining at 20 min, 100 µM is 68%.
For `O=Cc1ccccc1O` [SALICYLADEHYDE], the Activity result in the data set with ARPE-19 [1] was “Dose-dependent effect”; in the data set on ARPE-19 [2], “Non-Toxic”. The Drug metabolism result in data set [7] is given as “Metabolite detected”.
Consider `NNC(=O)c1ccncc1` [ISONIAZID], for which the outcome with ARPE-19 [8] was inactive. Moreover, the Activity result in the data set with ARPE-19 [2] is “Non-Toxic”. Also, the Drug metabolism entry in [7] is listed as “Metabolite detected”.
For `O=C(N/N=C/c1ccccc1O)c1ccncc1` [SALINAZID], the figures for the Activity result with ARPE-19 [1] and in the data set on ARPE-19 [16] were “Dose-dependent effect” and 30%, respectively. Besides, the Stability entry is “Stable” in data set [9], “Stable” in data set [11], “Unstable” in [13] and “Unstable” in data set [15]. Further, the Drug metabolism entry in data set [10] is reported as “Metabolite detected”. Also, in [12], the half-life at 100 µM was 2.7 h. In addition, the K in [14] turned out to be 5 ×10⁻⁴ M.
For the compound `CC1(C)OB(c2ccccc2/C=N/NC(=O)c2ccncc2)OC1(C)C`, the remaining at 100 µM in [17] was 65%; in [19], 26%; in data set [20], 36%; in data set [21] it was 67%; in [26], 50%; in [32] it was 9%. In addition, the Activity result in the data set with ARPE-19 [1] is “Dose-dependent effect”; in the data set with ARPE-19 [2], “Non-Toxic”. Further, the Time in [18] was found to be 2 min; in data set [33], 13 min. Further, the Drug metabolism in [22] was 9.9 ppm; in data set [23], 1.03 ppm; in data set [27], 1.34 ppm; in [34], 8.79 ppm; in [35], “Metabolite_Notdetected”. Further, the Stability entry in [24] was “Unstable”; in data set [4], “Stable”; in data set [25], “Stable”; in [6], “Unstable”. The remaining at 24 h, 100 µM in data set [28] is 25%. In [29], the K was 1.5 ×10⁻⁵ M. Also, in [30], the remaining at 1 h, 500 µM is 80%. Besides, in data set [31], the Retention_time was found to be 12 min.
